Screens (PubChem)
A selection: hits, their analogues and other compounds. The true share with any hit is near 2.5%.
FGF22 binding = shifts melting point of recombinant human FGF22; recombinant FGF22 thermal shift, SYPRO orange fluorescence; percent of sucrose octasulfate shift, DMSO zero; activity (Tm shift, normalised), % at 9.99 µM; 340,000 compounds, 1.5% hits;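 active = mean Tm shift, scaled 0 neutral to 100 positive control, at about 1.3% or above, every replicate too, limit read from the data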
S100A4 inh HTS = S100A4-myosin IIA interaction inhibition | P26447 | S100A4/TAMRA-MyoIIA peptide fluorescence polarization | inhibition, % at 10.7 µM | 360,000 compounds, 0.14% hits | AID 652163;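 active = mean inhibition of at least 70% across replicates, with every replicate also reaching that level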
Target sequence (P26447 whole entry, looked up): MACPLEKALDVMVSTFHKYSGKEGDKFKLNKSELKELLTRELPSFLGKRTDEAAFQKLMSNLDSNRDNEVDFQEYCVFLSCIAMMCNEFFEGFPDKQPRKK
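incubation = readout 5 min after mixing, signal stable up to 60 min | system = S100A4 monomer protein | buffer or medium = HEPES pH 7.2 with CaCl2, KCl, NaCl, DTT, Triton | benchmarks = neutral control DMSO, positive control TFP | also added = fluorescent myosin IIA peptide, 5 nM | compound dosing = one concentration per compound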
E-sel inducer = E-selectin induction on HUVECs | HUVEC E-selectin immunofluorescence imaging; normalized: neutral wells 0, TNF-alpha wells 100 | activation, % at 7.58 µM | 260,000 compounds, 0.37% hits | AID 686992;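 active = mean E-selectin-positive cell signal at least 10% of the positive control, reached in at least 60% of replicates, without over 20% cell loss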
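Test system – human umbilical vein endothelial cells (HUVEC), E-selectin induction · Input – 3,000 HUVEC seeded per well · Buffer or medium – EGM-2, gelatin · Compound dosing – single-point compound dose · Detection – immunofluorescence imaging · Measure – percent E-selectin-positive cells · Controls – TNF-alpha high, DMSO low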
SIRT5 block = inhibitors of human sirtuin-5 desuccinylase. Q9NXA8. 330,000 compounds, 1.1% hits. inhibition, % at 15 µM. Purified SirT5, succinyl-peptide AMC, trypsin-coupled fluorescence; in the data active = inhibition above about 15%
Target sequence (Q9NXA8 whole entry, looked up): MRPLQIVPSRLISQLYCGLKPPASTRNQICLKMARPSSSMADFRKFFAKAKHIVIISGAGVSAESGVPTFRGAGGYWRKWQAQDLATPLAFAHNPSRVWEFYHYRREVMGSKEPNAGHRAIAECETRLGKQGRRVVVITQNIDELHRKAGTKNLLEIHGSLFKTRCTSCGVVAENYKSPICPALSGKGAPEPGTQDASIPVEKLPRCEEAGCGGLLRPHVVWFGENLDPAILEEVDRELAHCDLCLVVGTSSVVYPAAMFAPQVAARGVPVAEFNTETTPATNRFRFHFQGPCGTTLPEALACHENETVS
miR-122 sensor = inhibitors of miR-122 in Huh7 cells | Huh7 miR-122 Renilla luciferase sensor, 48 h; neutral wells = 0, positive control = 100 | activation (reporter increase), % at 12.5 µM | 340,000 compounds, 0.3% hits | AID 602342;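 active = mean replicate activation score at least 90 and every replicate individually at or above 90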;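 note: higher luciferase means less miR-122 activity so hits act as miR-122 inhibitors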
Starred values were filed as active, the others as inactive; nt = not tested or not shown; [ ] = remark or other dose.

SMILES	FGF22 binding	S100A4 inh HTS	E-sel inducer	SIRT5 block	miR-122 sensor
CO[C@H]1CN(C)C(=O)c2cc(NC(=O)c3ccccc3F)ccc2OC[C@@H](C)NC[C@@H]1C	-0.1	7.7	-0.1	25.7*	nt
Cc1cccc(Nc2nc(-c3ccc4c(c3)OCCO4)cs2)c1	nt	nt	nt	nt	9.2
C[C@@H]1CN([C@H](C)CO)C(=O)c2cc(NC(=O)c3ccncc3)ccc2O[C@@H]1CN(C)S(=O)(=O)c1ccc(Cl)cc1	-0.1	-28.5	0.2	-1.4	179.1*[16.7 µM]
Cc1cc(/C(N)=N/OC(=O)Nc2cccc(C(F)(F)F)c2)no1	0.0	-4.0	66.8*	nt	8.1
C[C@H]1CCCCO[C@@H](CN(C)C(=O)Nc2ccc3c(c2)OCO3)[C@@H](C)CN([C@@H](C)CO)C(=O)c2cc(NC(=O)Nc3ccccc3)ccc2O1	0.2	1.2	nt	2.5	4.7[16.7 µM]
CC(=O)N1CCc2cc(N=NC3=C(O)CC(C)(C)CC3=O)ccc21	43.0*	23.3	3.2	3.5	nt
CNCc1sccc1C	43.3*	3.1	nt	0.1	nt
CCOC(=O)N1CCN(C(=O)C2CCN(C(=O)c3ccccc3C)CC2)CC1	1.4*	7.9	-0.8	-1.6	10.7
S=C(Nc1ccc2nsnc2c1)NC1CCCCC1	0.1	6.8	0.3	-9.2	nt
O=C(NCC[C@H]1CC[C@H](NS(=O)(=O)c2ccc(Cl)cc2)[C@@H](CO)O1)Nc1ccc(F)cc1	-0.2	1.7	-0.5	-14.0	nt
Cc1ccsc1CNS(=O)(=O)c1ccc(F)cc1	-0.3	-10.3	nt	0.6	41.2
Cc1ccc(S(=O)(=O)NC(CC(=O)OCc2ccccc2)C(=O)OCc2ccccc2)cc1 (stereo not given)	29.6*	-1.9	-0.9	-0.7	0.9
C[C@H]1CCCCO[C@H](CN(C)C(=O)Nc2ccc(C(F)(F)F)cc2)[C@@H](C)CN([C@@H](C)CO)C(=O)c2cc(NC(=O)Nc3ccc4c(c3)OCO4)ccc2O1	0.1	-5.9	0.2	13.7	-3.2[16.7 µM]
CC1CCCCC12NC(=O)N(CC(=O)Nc1ccccc1N1CCOCC1)C2=O (stereo not given)	43.5*	-5.5	nt	-0.1	nt
Cc1ccc(SCCC(=O)Nc2ccccc2Br)cc1	42.9*	-0.4	nt	-3.3	3.3
C[C@@H]1CN([C@@H](C)CO)C(=O)c2cc(NC(=O)Cn3cnnn3)ccc2O[C@@H]1CN(C)Cc1ccc(Oc2ccccc2)cc1	-0.1	-19.9	52.1*	2.0	14.9[16.7 µM]
CC=Cc1ccc2n(c1=O)C[C@H]1[C@H](CO)[C@@H](C(=O)NCC3CC3)[C@@H]2N1C(=O)c1ccccc1 (mixture of isomers)	-0.1	3.8	-0.3	-10.2	-4.7[16.7 µM]
COc1ccccc1NC(=O)N1CCCCN2[C@H](CO)[C@H](c3ccc(-c4ccccc4)cc3)[C@@H]2C1	0.0	-6.5	nt	1.6	5.4[16.7 µM]
C[C@@H]1CN([C@H](C)CO)C(=O)c2cccc(NC(=O)Nc3ccc(C(F)(F)F)cc3)c2O[C@@H]1CN(C)C(=O)Nc1ccc(F)cc1	0.0	0.8	0.1	12.4	nt
CC1CCCCC12NC(=O)N(CC(=O)Nc1nccs1)C2=O (stereo not given)	43.1*	-3.1	-0.3	nt	-3.2
CC(=O)Nc1ccc(C(=O)Nc2nc(-c3ccccn3)cs2)cc1	43.9*	-12.5	nt	5.0	nt
COc1cc(OC)c2c(-c3cccc(-c4ccc(O)cc4)c3)cc(=O)oc2c1	0.3	-0.6	-3.6	-0.3	98.6*
Cc1nc2ccc(N=NC3=C(O)CC(C)(C)CC3=O)cc2s1	nt	nt	nt	nt	3.0
CN(C)c1ccc2c(c1)[C@@H]1C[C@@H](CC(=O)NCc3ccc(Oc4ccccc4)cc3)O[C@@H](CO)[C@@H]1O2	0.0	-16.6	-0.2	14.8	95.6*[16.7 µM]
COc1ccc(NC(=O)COc2cccc3c2CCN(Cc2cccnc2)C3=O)cc1	-0.1	-1.5	-0.1	16.8*	2.1
CCCN1C(=O)S/C(=C\c2ccc(N3CCOCC3)o2)C1=O	43.2*	-7.3	0.4	-5.9	-1.7
COc1cc(C(=O)Nc2ccc3c(c2)Cc2ccccc2-3)cc(OC)c1OC	43.4*	1.4	nt	0.4	nt
Cc1noc(C)c1NC(=O)Nc1cccc2c1O[C@@H](CN(C)Cc1ccc(Oc3ccccc3)cc1)[C@@H](C)CN([C@H](C)CO)C2=O	-0.1	-10.8	-0.1	37.1*	-2.0[16.7 µM]
